In ChEMBL document CHEMBL4368859, “Discovery of boron-containing compounds as Aβ aggregation inhibitors and antioxidants for the treatment of Alzheimer's disease” (Medchemcomm, 2018):
Active and inactive are the calls of the source. The rule behind the calls is not given here.

Experiments:
[1] = target: T1, Amyloid-beta precursor protein (Homo sapiens, UniProt P05067); test: Inhibition of self-induced aggregation of amyloid beta (1 to 42) (unknown origin) at 20 uM after 48 hrs by thioflavin T-based fluorescence method relative to control
Summary of the method: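 Aβ1-42 stock was in 1% ammonium hydroxide, diluted in 50 mM phosphate buffer (pH 7.4). Peptide (25 µM final) was incubated ± compound at 37 °C for 48 h, with peptide-free blanks. Samples were diluted in 50 mM glycine-NaOH (pH 8.0) with 5 µM ThT and read after 5 min (ex 450/em 485 nm). Inhibition = (1−IFi/IFc)×100 after background subtraction. At least three independent measurements, mean ± SD.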

[2] = Antioxidant activity assessed as trolox equivalents of AAPH radical scavenging activity at 20 uL preincubated for 10 mins followed by AAPH addition measured every min for 120 mins by ORAC-FL assay; assay type: functional
Summary of the method: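 Test compound diluted to 10 µM in 75 mM phosphate buffer (pH 7.4). It was pre-incubated with fluorescein (70 nM final) at 37 °C, then AAPH (40 mM solution) was added. Fluorescence (ex 485/em 520 nm) was read each minute for 120 min. […] Triplicates, at least three independent runs, mean ± SD.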

[3] = target: T1, Amyloid-beta precursor protein; test: Inhibition of self-induced aggregation of amyloid beta (1 to 42) (unknown origin) after 48 hrs by thioflavin T-based fluorescence method
[4] = Metal chelating activity assessed as Fe3+-compound complex formation at 20 uM after 30 mins by UV-Vis spectrophotometric method
[5] = Metal chelating activity assessed as Cu2+-compound complex formation by measuring shift in maximum absorption wavelength at 20 uM after 30 mins by UV-Vis spectrophotometric method
Summary of the method: (§1)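 UV-Vis absorption spectra were recorded for compound (20 µM final) alone or with CuSO4, FeSO4 or ZnCl2 (40 µM final) after 30 min. Medium was 20% (v/v) ethanol/buffer (20 mM HEPES, 150 mM NaCl, pH 7.4), at room temperature.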

[6] = target: T1, Amyloid-beta precursor protein; test: Potency index, ratio of curcumin IC50 to test compound IC50 for self-induced aggregation of amyloid beta (1 to 42) (unknown origin)
[7] = Metal chelating activity assessed as Zn2+-compound complex formation at 20 uM after 30 mins by UV-Vis spectrophotometric method; summary of the method: as §1
[8] = Metal chelating activity assessed as Fe2+-compound complex formation by measuring shift in maximum absorption wavelength at 20 uM after 30 mins by UV-Vis spectrophotometric method; summary of the method: as §1

T1 sequence (P05067 whole entry): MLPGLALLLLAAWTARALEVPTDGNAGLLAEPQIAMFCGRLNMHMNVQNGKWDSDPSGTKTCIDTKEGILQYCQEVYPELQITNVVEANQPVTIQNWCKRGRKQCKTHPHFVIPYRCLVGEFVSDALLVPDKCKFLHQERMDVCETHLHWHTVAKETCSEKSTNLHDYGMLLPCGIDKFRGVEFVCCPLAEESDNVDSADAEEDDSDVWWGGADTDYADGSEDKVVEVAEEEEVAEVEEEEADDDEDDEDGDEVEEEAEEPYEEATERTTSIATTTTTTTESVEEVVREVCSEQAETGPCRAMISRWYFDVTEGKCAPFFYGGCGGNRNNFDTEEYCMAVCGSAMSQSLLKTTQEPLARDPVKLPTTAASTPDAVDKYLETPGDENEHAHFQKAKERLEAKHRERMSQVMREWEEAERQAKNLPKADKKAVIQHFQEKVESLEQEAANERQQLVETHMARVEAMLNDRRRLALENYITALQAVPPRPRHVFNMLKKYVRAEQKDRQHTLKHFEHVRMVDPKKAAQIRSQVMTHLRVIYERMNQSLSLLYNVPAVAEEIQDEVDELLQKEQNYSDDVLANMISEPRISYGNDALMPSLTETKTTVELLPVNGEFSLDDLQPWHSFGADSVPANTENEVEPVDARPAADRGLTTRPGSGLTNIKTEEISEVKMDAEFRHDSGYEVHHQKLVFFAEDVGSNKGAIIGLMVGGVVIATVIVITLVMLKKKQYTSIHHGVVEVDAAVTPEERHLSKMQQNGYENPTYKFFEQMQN

| SMILES | inhibition [1] | Activity (umolequiv/umol) [2] | IC50 [3] | also measured |
| --- | --- | --- | --- | --- |
| OB1Oc2ccc3ccc(O)cc3c2C=C1c1ccc(O)cc1 | 20.5% | 4.45 | – | – |
| CN(C)c1ccc2c3c(ccc2c1)OB(O)C(c1ccc(O)c(O)c1)=C3 | 49.5% | 4.88 | – | – |
| OB1Oc2cc(O)ccc2C=C1c1cc(O)cc(O)c1 | 50.2% | 4.84 | 21.7 µM | – |
| OB1Oc2ccc3ccc(O)cc3c2C=C1c1cc(O)cc(O)c1 | 78.7% | 5.34 | 4.9 µM | – |
| OB1Oc2ccc3cc(O)ccc3c2C=C1c1ccc(O)cc1 | 12.3% | 3.94 | – | – |
| Oc1ccc(/C=C/c2cc(O)cc(O)c2)cc1 | – | 5.33 | – | – |
| OB1Oc2ccc3ccc(O)cc3c2C=C1c1ccc(O)c(O)c1 | 82.8% | 4.55 | 3.4 µM | Activity [4]: inactive; Activity [5]: 355 nm; Ratio IC50 [6]: 4; Activity [7]: inactive; Activity [8]: 350 nm |
| CN(C)c1ccc2c3c(ccc2c1)OB(O)C(c1cc(O)cc(O)c1)=C3 | 32.4% | 5.27 | – | – |
| OB1Oc2ccc3ccccc3c2C=C1c1ccc(O)c(O)c1 | 43.7% | 2.7 | – | – |
| OB1Oc2ccc3ccccc3c2C=C1c1cc(O)cc(O)c1 | 67.3% | 3 | 12.6 µM | – |
| OB1Oc2ccc3ccccc3c2C=C1c1ccc(O)cc1 | 0% | 2.06 | – | – |
| OB1Oc2ccc3cc(O)ccc3c2C=C1c1cc(O)cc(O)c1 | 70.3% | 5.87 | 8.9 µM | – |
| COc1cc(/C=C/C(=O)O)ccc1O | – | 3.24 | – | – |
| CN(C)c1ccc2c3c(ccc2c1)OB(O)C(c1ccc(O)cc1)=C3 | 0% | 2.41 | – | – |
| OB1Oc2ccc(O)cc2C=C1c1ccc(O)c(O)c1 | 58.8% | 4.09 | 17.5 µM | – |
| OB1Oc2ccc3cc(O)ccc3c2C=C1c1ccc(O)c(O)c1 | 80.5% | 4.05 | 4.6 µM | – |
| COc1ccc(/C=C/c2cc(OC)cc(OC)c2)cc1 | – | 0.21 | – | – |
